Data taken from article PMC8251533 (Clinical Pharmacology in Drug Development, 2021).

Legend:
[1] = SNAC plasma pharmacokinetics after a single dose of oral semaglutide; type: in vivo, human; conditions: for Median tmax,SNAC: plasma, LC-MS/MS
Summary of the method: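 Two-period randomized crossover in 26 fasting healthy men. Each received one 10 mg tablet (coformulated with 300 mg absorption enhancer), upright, between 8 and 11 am, with 50 or 240 mL water. Fasting continued ≥4 h, with 200 mL water at 2 h. Plasma was drawn predose and 10 min–6 h and assayed by protein precipitation LC-MS/MS. Trapezoidal AUC0-6h used actual times. AUC and Cmax were log-transformed; mixed model had volume and period fixed, subject random.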

[2] = Semaglutide plasma pharmacokinetics after a single dose of oral semaglutide; type: in vivo, human
Summary of the method: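 Same crossover, dosing and fasting. Plasma was drawn predose and 0.5–24 h and analysed by LC-MS/MS (LLOQ 0.73 nmol/L). Trapezoidal AUC0-24h was used; log-transformed mixed models (volume, period fixed; subject random) allowed left-censoring. For correlation, log PK was modelled against log time to complete tablet erosion, assessed by gamma scintigraphy of ¹¹¹In-labelled tablets. 2^β gave the fold change per doubling. All-below-LLOQ profiles were imputed from 0.5×LLOQ.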

[3] = single oral semaglutide tablet with 300 mg SNAC, fasting healthy men
[4] = linear mixed model, log-transformed

| SMILES | Median tmax,SNAC ([1]; 50 mL water) [min] | Median tmax,SNAC ([1]; 240 mL water) [min] | AUC0-6h,SNAC, lower with 50 versus 240 mL water [1, 3] [%] | Cmax,SNAC, lower with 50 versus 240 mL water [1, 3] [%] | 2^β, estimated fold change in AUC0-24h,semaglutide if time to CTE is doubled [2, 4] | 2^β, estimated fold change in Cmax,semaglutide if time to CTE is doubled [2, 4] | 2^β, estimated fold change in tmax,semaglutide if time to CTE is doubled [2, 4] | AUC0-24h,semaglutide, higher with 50 versus 240 mL water ([2]; single 10 mg oral semaglutide) | Cmax,semaglutide, higher with 50 versus 240 mL water ([2]; single 10 mg oral semaglutide) |
| --- | --- | --- | --- | --- | --- | --- | --- | --- | --- |
| O=C([O-])CCCCCCCNC(=O)c1ccccc1O.[Na+] [SNAC, sodium N‐(8‐[2‐hydroxybenzoyl]amino) caprylate] | 18 | 18 | 19 | 38 | – | – | – | – | – |
| CC[C@H](C)[C@H](NC(=O)[C@H](Cc1ccccc1)NC(=O)[C@H](CCC(=O)O)NC(=O)[C@H](CCCCNC(=O)COCCOCCNC(=O)COCCOCCNC(=O)CC[C@H](NC(=O)CCCCCCCCCCCCCCCCC(=O)O)C(=O)O)NC(=O)[C@H](C)NC(=O)[C@H](C)NC(=O)[C@H](CCC(N)=O)NC(=O)CNC(=O)[C@H](CCC(=O)O)NC(=O)[C@H](CC(C)C)NC(=O)[C@H](Cc1ccc(O)cc1)NC(=O)[C@H](CO)NC(=O)[C@H](CO)NC(=O)[C@@H](NC(=O)[C@H](CC(=O)O)NC(=O)[C@H](CO)NC(=O)[C@@H](NC(=O)[C@H](Cc1ccccc1)NC(=O)[C@@H](NC(=O)CNC(=O)[C@H](CCC(=O)O)NC(=O)C(C)(C)NC(=O)[C@@H](N)Cc1cnc[nH]1)[C@@H](C)O)[C@@H](C)O)C(C)C)C(=O)N[C@@H](C)C(=O)N[C@@H](Cc1c[nH]c2ccccc12)C(=O)N[C@@H](CC(C)C)C(=O)N[C@H](C(=O)N[C@@H](CCCNC(=N)N)C(=O)NCC(=O)N[C@@H](CCCNC(=N)N)C(=O)NCC(=O)O)C(C)C [semaglutide] | – | – | – | – | approximately 2 | approximately 2 | ~1.5 | approximately 70% | approximately 70% |
